Measurements pooled from the literature.
Target: MAP kinase-interacting serine/threonine-protein kinase 2 (MKNK2, Homo sapiens, UniProt Q9HBH9)

SMILES	test	conditions	endpoint	result
Cc1cnc(NC2CCOCC2)nc1-n1cnc(C(=O)NC(CN)c2cc(F)cc(Cl)c2)c1 (centres unmarked)	enzyme activity, inhibitor, radiometric	1 µM	remaining activity	25%
FC(F)(F)Oc1cccc(-c2cnc3ccc(-c4ccncc4)nn23)c1	enzyme activity, inhibitor, radiometric	5 µM	activity vs control	81%
Nc1nc(Nc2ccccc2)sc1C(=O)c1c(F)cccc1F	enzyme activity, inhibitor	10 µM	remaining activity	99%
CO[C@@H](C)c1c(Nc2ccc([C@@H](N(C)C(=O)C3CCS(=O)(=O)CC3)C(F)(F)F)cc2)cnc2cc(Cl)nn12	cell-free assay, competition with immobilised ligand	1 µM	remaining binding	85%
COc1cc2c(N3CCN(C(=O)Nc4ccc(OC(C)C)cc4)CC3)ncnc2cc1OCCCN1CCCCC1	cell-free assay	0.5 µM	remaining signal	99%
Cc1cc(NC(=O)c2cccc3cc(-c4cccc5[nH]nc(N)c45)ccc23)ccc1F	enzyme activity, inhibitor	0.1 µM	activity vs control	111%
FC(F)c1nc2ccccc2n1-c1nc(N2CCOCC2)nc(N2CCOCC2)n1	enzyme activity, inhibitor	10 µM	remaining activity	101%
Cc1sc(C(=O)NC2COC2)cc1-n1cc(NC(=O)Nc2c(F)cccc2Cl)cn1	enzyme activity, inhibitor	10 µM	remaining activity	83.4%
CC/C(=N\NC(=O)NCc1cccc(O)c1)c1ccc(O)c(C)c1O	enzyme activity, inhibitor	0.1 µM	inhibition	-2.9%
CCN(CC)CCNC(=O)c1c(C)[nH]c(/C=C2\C(=O)Nc3ccc(F)cc32)c1C	enzyme activity, inhibitor	0.3 µM	inhibition	-18%
O=C1Nc2ccc(Cl)cc2C1=Cc1cc(Cl)c(O)c(Cl)c1	cell-free assay	0.5 µM	remaining signal	88.7%
CNC(=O)c1cc(Oc2ccc(NC(=O)Nc3ccc(Cl)c(C(F)(F)F)c3)cc2)ccn1	enzyme activity, inhibitor	10 µM	inhibition	90%
Cn1nc(C(=O)NCc2ccc(C(=O)O)cc2)cc1-c1ccc2[nH]ccc2c1	cell-free assay, competition with immobilised ligand	0.1 µM	remaining binding	96%
COc1cc(/C=C/C(=O)CC(=O)/C=C/c2ccc(O)c(OC)c2)ccc1O	enzyme activity, inhibitor	1 µM	activity vs control	129%
CN1CC(Oc2cnc(C#N)cc2-c2ccn3nc(NC(=O)C4CC4)cc3c2)C1	enzyme activity, inhibitor	1 µM	inhibition	5%
CC(C)(C)c1nc2c(s1)c1nc(N)ncc1c1ccc(NS(=O)(=O)c3c(F)cccc3F)c(F)c12	enzyme activity, inhibitor, radiometric	1 µM	remaining activity	98%

SMILES	test	conditions	endpoint	result
COc1cc(Cl)c(C(=O)N[C@@H](CN[C@H]2CC[C@@H](N)CC2)Cc2ccc(C#N)cc2)cc1-c1ccc(CN[C@H](C)c2ccc(C)cc2)o1	enzyme activity, inhibitor	1 µM	remaining activity	102%
COc1cc(-c2cn(C3CCc4ccccc4N(CC(F)(F)F)C3=O)nn2)ccc1-n1ccc(C)n1 (centres unmarked)	cell-free assay, competition with immobilised ligand	1 µM	remaining binding	66%
O=C(CSc1nc2nccnc2c(=O)n1CCc1ccccc1)Nc1nccs1	enzyme activity, inhibitor	10 µM	inhibition	-11%
NS(=O)(=O)c1cc(NC(=O)C2(c3ccccc3Cl)CC2)ccc1Oc1cccc(Cl)c1	cell-free assay, competition with immobilised ligand	1 µM	remaining binding	100%
Clc1ccc(Nc2nnc(Cc3ccncc3)c3ccccc23)cc1	cell-free assay	0.5 µM	remaining signal	101%
CC(=O)C1=C(C)N(c2cccc(C(F)(F)F)c2)C(=O)N[C@@H]1c1ccc(C#N)nc1	cell-free assay, competition with immobilised ligand	1 µM	remaining binding	84.8%
COc1cc(Nc2cnc(C#N)c(O[C@H](C)CN(C)C)n2)ncc1-c1cnn(C)c1	enzyme activity, inhibitor, radiometric	10 µM	remaining activity	112%
CC1=C(C#N)[C@@H](c2ccc3[nH]nc(C)c3c2)C(C#N)=C(c2ccc(Cl)cc2)N1	cell-free assay, competition with immobilised ligand	1 µM	remaining binding	90.6%
CC(C)(O)[C@H]1CC[C@H](Nc2ccc3ncc(-c4cccc(C(F)(F)F)c4)n3n2)CC1	enzyme activity, inhibitor	1 µM	remaining activity	66.5%
Cc1ccc(NC(=O)c2ccc(C)c(C(F)(F)F)c2)cc1C#Cc1nn(C2CCC(O)CC2)c2ncnc(N)c12 (centres unmarked)	cell-free assay	10 µM	remaining signal	96%
CC(C)(O)c1cncc(-c2nc3ccc(F)cc3n2C2CC2)c1	cell-free assay, competition with immobilised ligand	1 µM	remaining binding	100%
CC(C)(C)C(=O)c1sc(NC2CCCCC2)nc1N	enzyme activity, inhibitor	10 µM	remaining activity	96%
CSc1cccnc1N1CCN(Cc2nc3ccccc3[nH]2)CC1	cell-free assay, competition with immobilised ligand	1 µM	remaining binding	75%
CCN(CC)c1ccc(C2=NNC(=O)CC2C)cc1[N+](=O)[O-] (centres unmarked)	enzyme activity, inhibitor	10 µM	remaining activity	25%
COc1ccc(COc2ccc(Cc3cnc(N)nc3N)cc2OC)cc1	cell-free assay	0.5 µM	remaining signal	90.6%
Cc1ccc(Nc2nccc(N(C)c3ccc4c(C)n(C)nc4c3)n2)cc1S(N)(=O)=O	enzyme activity, inhibitor	10 µM	inhibition	9%
